Results as given in PMC9796681 (British Journal of Clinical Pharmacology, 2022).
Values joined by “and” are separate entries in the source; they are usually repeats but may differ in a detail not shown here. Identical values can stand only once. “Also recorded” adds a separate entry of the source. Like-named read-outs stand apart in the source and are kept apart here.

Key:
[1] = Population pharmacokinetic analysis; type: in vivo, human
Outline: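 Healthy young subjects: single 80 mg dose, fasting, sampled predose to 102 h. Gout patients: 40-160 mg/day at steady state (≥7 days after dose change), up to four samples at 1–24 h post-dose. Plasma assayed by HPLC-fluorescence, LLQ 0.005 µg mL-1. Two-compartment model, first-order elimination; power covariate model normalised to median; shared random effect on availability (FVAR); food tested on ka and F.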

[2] = two-compartment model; gouty; cited from earlier work
[3] = one-compartment model; cited from earlier work
[4] = cited from earlier work
[5] = single dose 80 mg, healthy subjects

Structure (SMILES): Cc1nc(-c2ccc(OCC(C)C)c(C#N)c2)sc1C(=O)O [febuxostat]
- BSV-CL/F, between-subject variability (coefficient of variation) ([1]; final model): 13.6% and 13.6 (37.4) %
- BSV-FVAR, common variability on oral availability ([1]; final model): 27.7 (21.2) %
- BSV-Vc/F, between-subject variability (coefficient of variation) ([1]; final model): 22% and 22.0 (35.4) %
- BSV-Vp/F, between-subject variability (coefficient of variation) ([1]; final model): 19.5% and 19.5 (58.2) %
- Covariate BMI (ϴ 7), power exponent on Vc/F ([1]; final model, body mass index, median 30.6 kg m^−2): 0.996
- Covariate food on ka ([1]; final model, fed status): −0.869
- Covariate food on oral availability ([1]; final model, fed status): −0.667
- reduction of absorption rate constant ka by food ([1]; final model, fed versus fasted): 87%
- reduction of oral availability (relative bioavailability) by food ([1]; final model, fed versus fasted): 67%
- RUV-CV%, residual unexplained variability ([1]; final model, proportional residual error): 39.9 (10.1) %
- absorption rate constant ka (ϴ 5), population mean ([1]; final two-compartment model): 3.6 h⁻¹ and 3.62 h⁻¹
- apparent peripheral volume of distribution Vp/F (ϴ 4), population mean ([1]; final two-compartment model): 19.4 L
- intercompartmental clearance Q (ϴ 3), population mean ([1]; final two-compartment model): 1.25 L/h
- Vd/F ([1]; human, plasma, oral): 32.8 L
- Residual CV [2]: 71%
- Vc/F, final estimate [2]: 32.2 L
- Vp/F, final estimate [2]: 22.2 L
- ka, absorption rate constant [2]: 13 h⁻¹
- ka, absorption rate constant [3]: 2.52 h⁻¹
- effect of mild and moderate hepatic impairment on the pharmacokinetics ([4]; Child-Pugh class A and B): no effect; also recorded: did not affect
- CL/F ([4]; Japanese subjects who had gout or were hyperuricaemic): 9.9 L/h
- reduction of apparent clearance by UGT polymorphisms ([4]; UGT six and 28 variants): 22%
- ka, value assumed ([4]; assumed by Hirai et al): 2.18 h⁻¹
- decline of plasma concentration over the dosage interval ([4]; dosage interval 24 h): up to 100 fold
- CL/F ([4]; healthy African Americans): 10.5 L/h
- CL/F ([4]; healthy Chinese subjects): 5.3 Lh^−1
- effect of food on the extent of absorption (AUC0-48) ([4]; healthy subjects, 48 h): negligible effect; also recorded: reduce the rate but not the extent of absorption
- cleared by phase I metabolism (oxidation) ([4]; healthy subjects): ~ 35%
- cleared by phase II metabolism (glucuronidation) ([4]; healthy subjects): ~ 40%
- febuxostat eliminated from plasma in the first 9 h post-dose ([4]; healthy subjects): 81%
- reduction in AUC0-24 with food ([4]; healthy subjects): 20%
- reduction in C max with food ([4]; healthy subjects): 50%
- mean initial half-life [4, 5]: 2 h
- mean terminal half-life [4, 5]: 14 h

Structure (SMILES): Cc1nc(-c2ccc(OCC(C)C)c(C#N)c2)sc1C(=O)O[C@@H]1O[C@H](C(=O)O)[C@@H](O)[C@H](O)[C@H]1O [Febuxostat glucuronide]
- proportion of the febuxostat dose as glucuronide, excreted by the kidneys ([4]; published data): about 40%
